Reference: ChEMBL document CHEMBL1146324, “Discovery of (Z)-2-phenyl-3-(1H-pyrrol-2-yl)acrylonitrile derivatives active against Haemonchus contortus and Ctenocephalides felis (cat flea)” (2007)
Calls of active or inactive are those of the source. The calls are words filed in the database; no cut-off is given here.

Legend:
Haemonchus contortus [1] = assay: Parasiticidal activity against Haemonchus contortus McMaster; format: functional
Method in brief: (§1)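 Larval development assay with Haemonchus contortus larvae. The endpoint was LD99, and the assay was performed by an external screening contractor.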

Ctenocephalides felis [2] = assay: Parasiticidal activity against Ctenocephalides felis after 8 hrs; format: functional
Method in brief: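 Cat flea contact assay: compound applied in acetone to the base of four flasks at 1.26 µg/cm², held at 25 ± 1 °C and 75 ± 5% humidity. Dead fleas counted at 8 h, and pooled counts converted to percent mortality.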

Ctenocephalides felis [3] = assay: Parasiticidal activity against Ctenocephalides felis; format: functional
Ctenocephalides felis [4] = assay: Parasiticidal activity against Ctenocephalides felis after 24 hrs; format: functional; parameters: concentration or dose not given beside the values
Method in brief: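 Single-dose in vitro cat flea assay: compound in acetone (0.5 mL) coated on the base of four 100 mL flasks at 1.26 µg/cm². Flasks held at 25 ± 1 °C and 75 ± 5% humidity for 24 h. Dead fleas counted per flask, and pooled data expressed as percent mortality.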

Saccharomyces cerevisiae = assay: Parasiticide activity against Saccharomyces cerevisiae; format: functional, organism-based
[5] = system: Teladorsagia circumcincta; assay: Parasiticidal activity against Ostertagia circumcincta McMaster; format: functional
Haemonchus contortus [6] = assay: Parasiticidal activity against benzimidazole-resistant Haemonchus contortus Lawes; format: functional; method in brief: as §1
Haemonchus contortus [7] = assay: Parasiticidal activity against levamisole-resistant Haemonchus contortus Lawes; format: functional; method in brief: as §1
Haemonchus contortus [8] = assay: Parasiticidal activity against avermectin-resistant Haemonchus contortus CAVR; format: functional; method in brief: as §1
[9] = system: Trichostrongylus colubriformis; assay: Parasiticidal activity against Trichostrongylus colubriformis; format: functional
Bacillus subtilis = assay: Parasiticidal activity against Bacillus subtilis; format: functional
[10] = Cytotoxicity against mouse NS1 cells; format: functional

Compound | LD99 (Haemonchus contortus [1]) | Activity (Ctenocephalides felis [4]) | further results
Cn1cccc1/C=C(\C#N)c1ccc(Cl)cc1 | 7.8 µM |  | Activity (Ctenocephalides felis [2]): 13%
N#C/C(=C\c1ccc[nH]1)c1cccc(F)c1 | 8 µM | 78% | LC50 (Ctenocephalides felis [3]): 0.78 ug/sq.cm
N#C/C(=C\c1ccc[nH]1)c1cccc(Oc2ccccc2)c1 | 11 µM | 10% | 
N#C/C(=C\c1ccc[nH]1)c1ccccc1Br | 12 µM | 30% | 
N#C/C(=C\c1cccn1C(=O)c1ccccc1)c1ccc(Cl)cc1 | 3.8 µM | 6% | 
N#C/C(=C\c1ccc[nH]1)c1cccc(C(F)(F)F)c1 | 3.6 µM | 56% | LC50 (Ctenocephalides felis [3]): 9.9 ug/sq.cm
N#C/C(=C\c1ccc[nH]1)c1c(F)cccc1F | 52 µM | 17% | 
N#C/C(=C\c1cc(Br)c[nH]1)c1ccc(Cl)cc1 | 1.5 µM | 23% | 
CC(C)=CCn1cccc1/C=C(\C#N)c1ccc(Cl)cc1 | >51 µM | 0% | 
N#C/C(=C\c1cc(Br)c[nH]1)c1ccc(F)cc1 | 17 µM | 15% | 
N#C/C(=C\c1ccc[nH]1)c1ccc([N+](=O)[O-])cc1 | >63 µM | 6% | 
N#C/C(=C\c1ccc[nH]1)c1cccc(Cl)c1 | 3.3 µM | 28% | 
COc1ccccc1/C(C#N)=C/c1ccc[nH]1 |  | 9% | 
N#C/C(=C\c1ccc[nH]1)c1ccc(F)cc1 | 2 µM | 78% | LC50 (Ctenocephalides felis [3]): 0.3 ug/sq.cm
COc1ccc(/C(C#N)=C/c2ccc[nH]2)cc1 | 6.7 µM | 31% | 
N#C/C(=C\c1ccc[nH]1)c1ccc(Br)cc1 | 0.84 µM | 42% | 
CCN(CC)C(=O)n1cccc1/C=C(\C#N)c1ccc(Cl)cc1 | 11 µM | 8% | 
N#C/C(=C\c1ccc[nH]1)c1ccccc1C(F)(F)F |  | 14% | 
N#C/C(=C\c1ccc[nH]1)c1cc(C(F)(F)F)cc(C(F)(F)F)c1 | >45 µM | 27% | 
N#C/C(=C\c1ccc[nH]1)c1ccccc1F | 12 µM | 92% | LC50 (Ctenocephalides felis [3]): 0.59 ug/sq.cm
CC(C)(C)OC(=O)n1cccc1/C=C(\C#N)c1ccc(Cl)cc1 | 11 µM | 9% | 

Compound | LD99 (Haemonchus contortus [1]) | Activity (Ctenocephalides felis [4]) | further results
N#C/C(=C\c1ccc[nH]1)c1cccc(Br)c1 | 3.4 µM | 24% | 
N#C/C(=C\c1ccc[nH]1)c1ccc(Cl)cc1Cl | 11 µM | 8% | 
Cc1ccc(/C(C#N)=C/c2ccc[nH]2)c(C)c1 |  | 44% | 
COC(=O)n1cccc1/C=C(\C#N)c1ccc(Cl)cc1 | 4.4 µM | 16% | 
N#C/C(=C\c1ccc[nH]1)c1c(F)cccc1Cl | >61 µM | 7% | 
N#C/C(=C\c1ccc[nH]1)c1ccc(I)cc1 | 2.2 µM | 14% | 
N#C/C(=C\c1ccc[nH]1)c1ccc(F)cc1F | 11 µM | 5% | 
CN(C)C(=S)n1cccc1/C=C(\C#N)c1ccc(Cl)cc1 | 32 µM | 19% | 
Cc1cc(C(C#N)c2ccc(Cl)cc2)c(Cl)cc1NC(=O)c1cc(I)cc(I)c1O (stereo unspecified) [CLOSANTEL] | 9.4 µM |  | 
Cc1ccccc1/C(C#N)=C/c1ccc[nH]1 | 18 µM | 100% | LC50 (Ctenocephalides felis [3]): 0.08 ug/sq.cm
N#C/C(=C\c1ccc[nH]1)c1ccc(F)c(F)c1 | 7.6 µM | 17% | 
CC(C)c1ccc(/C(C#N)=C/c2ccc[nH]2)cc1 |  | 100% | LC50 (Ctenocephalides felis [3]): 1.32 ug/sq.cm
N#C/C(=C\c1ccc[nH]1)c1ccc(Cl)cc1 | 1.8 µM |  | LC50 (Ctenocephalides felis [3]): 0.17 ug/sq.cm; Activity (Ctenocephalides felis [2]): 95%
Cc1ccc(S(=O)(=O)n2cccc2/C=C(\C#N)c2ccc(Cl)cc2)cc1 | 31 µM | 0% | 
N#C/C(=C\c1ccc[nH]1)c1ccccc1-c1ccccc1 |  | 2% | 
N#C/C(=C\c1ccc[nH]1)c1ccc(C(F)(F)F)cc1 | 3.1 µM | 20% | 
N#CC(C#N)=Cc1cc(Cl)c(Cl)[nH]1 | 1.8 µM |  | Activity (Saccharomyces cerevisiae): inactive; Activity (Ctenocephalides felis [3]): inactive; LD99 [5]: 2.2 µM; LD99 (Haemonchus contortus [6]): 2.2 µM; LD99 (Haemonchus contortus [7]): 2.2 µM; LD99 (Haemonchus contortus [8]): 2.2 µM; LD99 [9]: 9 µM; LD99 (Bacillus subtilis): 1.7 µM; LD99 [10]: 13 µM
N#C/C(=C\c1ccc[nH]1)c1ccccc1Cl | 12 µM | 19% | 
N#C/C(=C\c1cc(Br)c[nH]1)c1ccc(C(F)(F)F)cc1 | >44 µM | 15% | 
N#C/C(=C\c1cc(Cl)c(Cl)[nH]1)c1ccc(Cl)cc1 | 10 µM | 15% | 
N#C/C(=C\c1ccc[nH]1)c1ccc(F)cc1Cl | 12 µM | 30% | 

Compound | LD99 (Haemonchus contortus [1]) | Activity (Ctenocephalides felis [4]) | further results
CC(C)(C)c1ccc(/C(C#N)=C/c2ccc[nH]2)cc1 | 13 µM | 87% | LC50 (Ctenocephalides felis [3]): 0.48 ug/sq.cm
CCC(=O)n1cccc1/C=C(\C#N)c1ccc(Cl)cc1 | 1.3 µM | 12% | 
N#C/C(=C\c1ccc[nH]1)c1ccc(F)c(Cl)c1 | 5.1 µM | 5% | 
c1ccc([C@H]2CN3CCSC3=N2)cc1 [LEVAMISOLE] | 0.66 µM |  | 
Cc1ccc(/C(C#N)=C/c2ccc[nH]2)cc1 | 4.5 µM | 69% | 
N#C/C(=C\c1cc(Br)c[nH]1)c1ccc(Cl)c(Cl)c1 | 7.3 µM | 19% | 
N#Cc1nn(-c2c(Cl)cc(C(F)(F)F)cc2Cl)c(N)c1[S+]([O-])C(F)(F)F (stereo unspecified) [FIPRONIL] |  |  | LC50 (Ctenocephalides felis [3]): 0.018 ug/sq.cm
N#C/C(=C\c1cc(Br)c[nH]1)c1cccc(F)c1 | 38 µM | 18% | 
N#C/C(=C\c1ccc[nH]1)c1ccccc1 | 2.4 µM | 98% | LC50 (Ctenocephalides felis [3]): 0.26 ug/sq.cm
N#C/C(=C\c1ccc[nH]1)c1ccc(C#N)cc1 | 46 µM | 44% | 
N#C/C(=C\c1ccc[nH]1)c1ccc(-c2ccccc2)cc1 | 28 µM | 46% | 
N#C/C(=C\c1cccn1Cc1ccccc1)c1ccc(Cl)cc1 | 44 µM | 3% | 
CCc1ccc(/C(C#N)=C/c2ccc[nH]2)cc1 | 4 µM | 58% | 
IVERMECTIN | 0.0057 µM |  | 
N#C/C(=C\c1ccc[nH]1)c1ccccc1C#N | >68 µM | 11% | 
Cc1cccc(/C(C#N)=C/c2ccc[nH]2)c1 | 6 µM | 42% | 
N#C/C(=C\c1cc(Br)c[nH]1)c1cccc(C(F)(F)F)c1 | 9.5 µM |  | 
CCOCn1cccc1/C=C(\C#N)c1ccc(Cl)cc1 | 19 µM |  | Activity (Ctenocephalides felis [2]): 6%
N#C/C(=C\c1ccc[nH]1)c1ccc(Cl)cc1F | 10 µM | 5% | 
N#C/C(=C\c1ccc[nH]1)c1ccc(Cl)c(Cl)c1 | 2.9 µM | 41% | 
